ChEMBL document CHEMBL1121643, “Pyrazolo[5,1-b]quinazolin-9-ones: a new series of antiallergic agents” (1981)
Activity calls are given as the source filed them. No cut-off for these calls is given here.

What was measured:
Rattus norvegicus [1] = assay: Inhibition of passive cutaneous anaphylaxis (PCA) reaction in rats by intraperitoneal administration of 5 mg/kg; assay type: functional; details: ip
Summary of the method: (§1)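 Rats were sensitized by intradermal antiserum dilutions at several dorsal sites. After 48 h they were challenged iv with 1 mg ovalbumin in 1 mL saline containing 0.25% Evans blue. Drug was suspended in 1% gum tragacanth in saline and given ip or orally 10–15 min before challenge. Rats were killed 30 min later and the mean orthogonal wheal diameter was measured.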

Rattus norvegicus [2] = assay: Inhibition of passive cutaneous anaphylaxis (PCA) reaction in rats, peroral administration 5 mg/kg; assay type: functional; details: route oral; summary of the method: as §1
Rattus norvegicus [3] = assay: Ability to inhibit the passive cutaneous anaphylaxis (PCA) reaction in rats by intravenous administration of 0.001 mg/kg; assay type: functional
Summary of the method: (§2)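 Rats were given intradermal antiserum dilutions on the back. At 48 h, drug dissolved in the challenge solution (1 mg ovalbumin, 0.25% Evans blue, 1 mL saline) was injected iv with the antigen; sodium bicarbonate in slight molar excess was used if needed. Wheal diameters were read 30 min later and plotted against antiserum concentration, with the least-squares line extrapolated to a zero-antiserum base value. Five rats per group.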

Rattus norvegicus [4] = assay: Ability to inhibit the passive cutaneous anaphylaxis (PCA) reaction in rats by peroral administration of 10 mg/kg; assay type: functional; details: route oral; summary of the method: as §1
Rattus norvegicus [5] = assay: Ability to inhibit the passive cutaneous anaphylaxis (PCA) reaction in rats by intravenous administration of 0.005 mg/kg; assay type: functional; summary of the method: as §2
Rattus norvegicus [6] = assay: Inhibition of the passive cutaneous anaphylaxis (PCA) reaction in rats by intravenous administration of 0.01 mg/kg; assay type: functional; summary of the method: as §2
Rattus norvegicus [7] = assay: Inhibition of the passive cutaneous anaphylaxis (PCA) reaction in rats by intravenous administration of 0.1 mg/kg; assay type: functional; summary of the method: as §2
Rattus norvegicus [8] = assay: Ability to inhibit the passive cutaneous anaphylaxis (PCA) reaction in rats by peroral administration of 1 mg/kg; assay type: functional; details: route oral; summary of the method: as §1
Rattus norvegicus [9] = assay: Ability to inhibit the passive cutaneous anaphylaxis (PCA) reaction in rats by intravenous administration of 0.01 mg/kg; assay type: functional; summary of the method: as §2
Rattus norvegicus [10] = assay: Ability to inhibit the passive cutaneous anaphylaxis (PCA) reaction in rats by intraperitoneal administration of 1 mg/kg; assay type: functional; details: ip; summary of the method: as §1
Rattus norvegicus [11] = assay: Ability to inhibit the passive cutaneous anaphylaxis (PCA) reaction in rats by intravenous administration of 0.5 mg/kg; assay type: functional; summary of the method: as §2
Rattus norvegicus [12] = assay: Ability to inhibit the passive cutaneous anaphylaxis (PCA) reaction in rats by peroral administration of 2 mg/kg; assay type: functional; summary of the method: as §1
Rattus norvegicus [13] = assay: Ability to inhibit the passive cutaneous anaphylaxis (PCA) reaction in rats by peroral administration; assay type: functional; summary of the method: as §1
Rattus norvegicus [14] = assay: Ability to inhibit the passive cutaneous anaphylaxis (PCA) reaction in rats by peroral administration of 5 mg/kg; assay type: functional; details: route oral; summary of the method: as §1
Rattus norvegicus [15] = assay: Ability to inhibit the passive cutaneous anaphylaxis (PCA) reaction in rats by intraperitoneal administration of 5 mg/kg; assay type: functional; details: ip; summary of the method: as §1
Rattus norvegicus [16] = assay: Ability to inhibit the passive cutaneous anaphylaxis (PCA) reaction in rats by peroral administration; Inactive; assay type: functional, organism-based; summary of the method: as §1
Rattus norvegicus [17] = assay: Ability to inhibit the passive cutaneous anaphylaxis (PCA) reaction in rats by intravenous administration of 1.5 mg/kg; assay type: functional; summary of the method: as §2

SMILES	inhibition in vivo at 5 mg/kg (Rattus norvegicus [1]) [%]	inhibition in vivo at 5 mg/kg (Rattus norvegicus [2]) [%]	other results
COc1cccc2c(=O)n3nc(C(=O)O)cc3n(C)c12	60	–	–
COc1cccc2nc3cc(C(=O)O)nn3c(O)c12	62	18	–
COc1cccc2c(O)n3nc(C(=O)O)cc3nc12	70	79	inhibition in vivo at 0.001 mg/kg (Rattus norvegicus [3]): 8%; inhibition in vivo at 10 mg/kg (Rattus norvegicus [4]): 62%; inhibition in vivo at 0.005 mg/kg (Rattus norvegicus [5]): 31%; inhibition in vivo at 0.01 mg/kg (Rattus norvegicus [6]): 74%; inhibition in vivo at 0.1 mg/kg (Rattus norvegicus [7]): 100%
O=C(O)c1ccc2nc3cc(C(=O)O)nn3c(O)c2c1	21	7	–
O=C(O)c1cc2nc3ccccc3c(O)n2n1	100	5	inhibition in vivo at 1 mg/kg (Rattus norvegicus [8]): 23%; inhibition in vivo at 0.01 mg/kg (Rattus norvegicus [9]): 0%; inhibition in vivo at 0.1 mg/kg (Rattus norvegicus [7]): 54%; inhibition in vivo at 1 mg/kg (Rattus norvegicus [10]): 55%
COc1ccc2nc3cc(C(=O)Nc4nn[nH]n4)nn3c(O)c2c1	80	–	inhibition in vivo at 10 mg/kg (Rattus norvegicus [4]): 43%; inhibition in vivo at 0.1 mg/kg (Rattus norvegicus [7]): 90%
COc1cccc2nc3cc(C(=O)Nc4nn[nH]n4)nn3c(O)c12	100	18	–
Cn1c2ccc(Cl)cc2c(=O)n2nc(-c3nn[nH]n3)cc12	100	0	inhibition in vivo at 0.5 mg/kg (Rattus norvegicus [11]): 100%; inhibition in vivo at 2 mg/kg (Rattus norvegicus [12]; route oral): 39%; inhibition in vivo at 0.01 mg/kg (Rattus norvegicus [6]): 17%
Cc1cc2n(C)c3ccc(C(=O)O)cc3c(=O)n2n1	–	–	inhibition in vivo at 0.5 mg/kg (Rattus norvegicus [11]): 21%; inhibition in vivo at 2 mg/kg (Rattus norvegicus [12]; route oral): 9%
Cn1c2ccccc2c(=O)n2nc(C(=O)Nc3nn[nH]n3)cc12	51	–	Inhibition (Rattus norvegicus [13]): 0%
O=C(Nc1nn[nH]n1)c1cc2nc3ccccc3c(O)n2n1	100	1	–
Cn1c2ccc(F)cc2c(=O)n2nc(C(=O)O)cc12	83	–	inhibition in vivo at 0.5 mg/kg (Rattus norvegicus [11]): 84%; inhibition in vivo at 2 mg/kg (Rattus norvegicus [12]; route oral): 40%
Oc1c2ccccc2nc2cc(-c3nn[nH]n3)nn12	26	0	–
Cc1ccc2nc3cc(C(=O)O)nn3c(O)c2c1	100	0	–
COc1ccc2nc3cc(C(=O)O)nn3c(O)c2c1	94	0	inhibition in vivo at 0.01 mg/kg (Rattus norvegicus [6]): 30%
COc1cccc2c(O)n3nc(-c4nn[nH]n4)cc3nc12	27	3	–
COc1ccc2c(c1)c(=O)n1nc(-c3nn[nH]n3)cc1n2C	100	0	inhibition in vivo at 0.5 mg/kg (Rattus norvegicus [11]): 100%
O=C(O)c1cc2nc3ccc(F)cc3c(O)n2n1	95	16	inhibition in vivo at 0.01 mg/kg (Rattus norvegicus [6]): 2%; inhibition in vivo at 0.1 mg/kg (Rattus norvegicus [7]): 62%
Oc1c2cc(Cl)ccc2nc2cc(-c3nn[nH]n3)nn12	25	1	–
Cn1c2ccc(N)cc2c(=O)n2nc(C(=O)O)cc12	84	0	inhibition in vivo at 0.1 mg/kg (Rattus norvegicus [7]): 16%
Cn1c2ccc(F)cc2c(=O)n2nc(-c3nn[nH]n3)cc12	100	8	inhibition in vivo at 2 mg/kg (Rattus norvegicus [12]; route oral): 27%; inhibition in vivo at 0.01 mg/kg (Rattus norvegicus [6]): 10%; inhibition in vivo at 0.1 mg/kg (Rattus norvegicus [7]): 100%
Cc1ccc2c(c1)c(=O)n1nc(C(=O)O)cc1n2C	–	–	inhibition in vivo at 0.5 mg/kg (Rattus norvegicus [11]): 55%; inhibition in vivo at 2 mg/kg (Rattus norvegicus [12]; route oral): 25%
O=C(O)c1cc2n(Cc3ccccc3)c3ccc(Cl)cc3c(=O)n2n1	–	7	–
O=C(Nc1nn[nH]n1)c1cc2nc3ccc(O)cc3c(O)n2n1	100	–	inhibition in vivo at 0.1 mg/kg (Rattus norvegicus [7]): 90%
CSc1ccc2nc3cc(C(=O)Nc4nn[nH]n4)nn3c(O)c2c1	90	–	–
CCn1c2ccc(Cl)cc2c(=O)n2nc(C(=O)O)cc12	–	–	inhibition in vivo at 0.1 mg/kg (Rattus norvegicus [7]): 16%

SMILES	inhibition in vivo at 5 mg/kg (Rattus norvegicus [1]) [%]	inhibition in vivo at 5 mg/kg (Rattus norvegicus [2]) [%]	other results
Cn1c2ccccc2c(=O)n2nc(C(=O)O)cc12	–	–	inhibition in vivo at 5 mg/kg (Rattus norvegicus [14]): 40%; inhibition in vivo at 0.5 mg/kg (Rattus norvegicus [11]): 100%; inhibition in vivo at 5 mg/kg (Rattus norvegicus [15]): 100%
O=C(O)c1cc2nc3cc(Cl)c(Cl)cc3c(O)n2n1	9	0	–
COc1cc2c(=O)n3nc(C(=O)O)cc3n(C)c2cc1OC	100	6	–
O=C(O)c1ccc2c(O)n3nc(C(=O)O)cc3nc2c1	74	–	inhibition in vivo at 0.1 mg/kg (Rattus norvegicus [7]): 56%
Cn1c2ccc(NC(=O)c3ccccc3)cc2c(=O)n2nc(C(=O)O)cc12	54	1	–
COc1ccc2nc3cc(-c4nn[nH]n4)nn3c(O)c2c1	87	–	inhibition in vivo at 1 mg/kg (Rattus norvegicus [8]): 21%
CC(=O)Nc1ccc2c(c1)c(=O)n1nc(C(=O)O)cc1n2C	–	0	–
COc1cc2nc3cc(C(=O)O)nn3c(O)c2cc1OC	97	5	inhibition in vivo at 0.01 mg/kg (Rattus norvegicus [6]): 16%; inhibition in vivo at 0.1 mg/kg (Rattus norvegicus [7]): 100%
O=C(O)c1cc2nc3ccc(Cl)cc3c(O)n2n1	45	0	–
CCOC(=O)c1cc2n(CC)c3ccc(Cl)cc3c(=O)n2n1	100	–	–
O=C(O)c1cc2nc3ccc(O)cc3c(O)n2n1	100	0	–
O=C(O)c1cc(=O)c2c(OCC(O)COc3cccc4oc(C(=O)O)cc(=O)c34)cccc2o1 [CROMOLYN SODIUM]	–	–	inhibition (Rattus norvegicus [16]): inactive; inhibition in vivo at 1.5 mg/kg (Rattus norvegicus [17]): 50%
Nc1ccc2nc3cc(C(=O)O)nn3c(O)c2c1	38	16	–
COc1cc2nc3cc(C(=O)Nc4nn[nH]n4)nn3c(O)c2cc1OC	100	0	–
Cn1c2ccccc2c(=O)n2nc(-c3nn[nH]n3)cc12	91	0	inhibition in vivo at 0.5 mg/kg (Rattus norvegicus [11]): 84%; inhibition in vivo at 2 mg/kg (Rattus norvegicus [12]; route oral): 52%; inhibition in vivo at 0.1 mg/kg (Rattus norvegicus [7]): 0%
Cn1c2ccc(Cl)cc2c(=O)n2nc(C(=O)O)cc12	–	–	inhibition in vivo at 0.5 mg/kg (Rattus norvegicus [11]): 70%; inhibition in vivo at 2 mg/kg (Rattus norvegicus [12]; read-out: Inhibition, route oral): 9%; inhibition in vivo at 1 mg/kg (Rattus norvegicus [10]; read-out: Inhibition): 59%
COc1cccc2c(O)n3nc(C(=O)Nc4nn[nH]n4)cc3nc12	100	14	–
CCOC(=O)c1cc2nc3ccccc3c(O)n2n1	74	0	–
O=C(Nc1nn[nH]n1)c1cc2n(Cc3ccccc3)c3ccc(Cl)cc3c(=O)n2n1	3	0	–
O=C(O)c1cc2nc3c(O)cccc3c(O)n2n1	100	–	inhibition in vivo at 0.1 mg/kg (Rattus norvegicus [7]): 75%
O=C(O)c1cc2nc3cccc(C(F)(F)F)c3c(O)n2n1	100	10	–
CCCOc1cccc2c(=O)n3nc(C(=O)O)cc3n(CCC)c12	72	–	–
Cc1cccc2c(O)n3nc(C(=O)O)cc3nc12	58	0	–
COc1ccc2c(c1)c(=O)n1nc(C(=O)O)cc1n2C	81	4	inhibition in vivo at 0.5 mg/kg (Rattus norvegicus [11]): 100%; inhibition in vivo at 0.01 mg/kg (Rattus norvegicus [6]): 23%
Cc1cccc2c(O)n3nc(C(=O)Nc4nn[nH]n4)cc3nc12	100	9	–
O=C(Nc1nn[nH]n1)c1cc2nc3ccc(Cl)cc3c(O)n2n1	22	8	–
